Source: PubChem BioAssay
Only a selection was taken, and hits are over-represented in it overall.
T cruzi intra = intracellular Trypanosoma cruzi inhibition; intracellular Trypanosoma cruzi in host cells, plate reader; hit rate 4.9% among 22,000; activity score (inhibition), % at 5.01 µM; AID 651903; in the data active means activity score above about 55%; inconclusive means no clear call, values can overlap the other calls;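 further: parasites and compound incubated about four days before reading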
INS-1E rescue = preserves ATP levels in cytokine-treated INS-1E cells; AID 488910; INS-1E cytokine-induced death, ATP luminescence, 48 h; normalised: neutral wells 0, positive control 100; hit rate 0.1% among 20,000; protection from cytokine-induced ATP loss, % at 10 µM;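 active means mean replicate protection from cytokine-induced ATP loss at least 50% and at least 75% of replicates each reaching 50%; inconclusive means meets only one of the two criteria, mean or replicate share; inactive means fails both the mean and replicate share criteria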
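Assay system: INS-1E rat insulinoma cells. Amount: 8000 cells per well. Medium: phenol-red-free RPMI with 5% fetal bovine serum. Reagent: IL-1β, TNF-α and IFN-γ cytokine mix. Doses: one compound concentration, pin transfer. Schedule: 48 h co-treatment, 10 min post-lysis read. Detection: CellTiter-Glo luminescence measuring cellular ATP.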
A1 apoptosis 2 = blocks A1, raising caspase activity; 24,000 tested, under 10 active; MEF A1-2A-BIM cells, caspase-Glo luminescence, 3 h; percent of clofoctol response, DMSO zero; caspase activation, % (no concentration beside the values); AID 2465; in the data active means caspase activation above about 5.9%; inconclusive means no clear call, values can overlap the other calls; inactive means below about 2.2%
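Material: mouse embryonic fibroblasts co-expressing A1 and BIM (A1-2A-BIM), primed for A1 dependence / Quantity: 2500 cells/well / Buffer or medium: RPMI-1640 growth medium with 10% FBS / Doses: 50 nL compound per well, pinned / Schedule: 3 h compound exposure at 37 °C / Signal: Caspase-Glo luminescence (DEVD substrate) / Measure: Caspase-3/7 activation, seen as rise in luminescence signal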
Hits are given with their value; n = inactive; u = inconclusive; x = no result shown.

SMILES | T cruzi intra | INS-1E rescue | A1 apoptosis 2
C[C@H](CO)N1C[C@H](C)[C@@H](CN(C)Cc2ccc3c(c2)OCO3)Oc2c(NC(=O)CCCCCC(=O)Nc3ccccc3N)cccc2C1=O | 73 | n | n
Cc1ccc(S(=O)(=O)Nc2ccc3c(c2)CC(=O)N([C@@H](C)CO)C[C@@H](C)[C@@H](CN(C)Cc2ccc(Cl)c(Cl)c2)O3)cc1 | 59 | n | n
Cc1ccc(S(=O)(=O)Nc2ccc3c(c2)CC(=O)N([C@@H](C)CO)C[C@H](C)[C@@H](CN(C)S(=O)(=O)c2ccc(C)cc2)O3)cc1 | n | n | x
C[C@H](CO)N1C[C@H](C)[C@H](CN(C)Cc2ccc(Oc3ccccc3)cc2)Oc2c(NS(=O)(=O)c3ccccc3)cccc2C1=O | n | n | n
C[C@H]1CN([C@@H](C)CO)C(=O)Cc2cc(N(C)C)ccc2O[C@@H]1CN(C)Cc1ccc(Cl)c(Cl)c1 | 72 | n | x
C[C@H]1CN([C@@H](C)CO)C(=O)Cc2cc(NC(=O)Nc3ccc(F)cc3)ccc2O[C@@H]1CN(C)Cc1ccc(Cl)c(Cl)c1 | u | n | x
C[C@H]1CN([C@@H](C)CO)C(=O)Cc2cc(NC(=O)Cc3ccccc3)ccc2O[C@@H]1CN(C)Cc1ccccc1 | n | n | n
C[C@@H]1CN([C@@H](C)CO)C(=O)Cc2cc(NC(=O)Nc3ccc(C(F)(F)F)cc3)ccc2O[C@@H]1CN(C)Cc1ccc(C(F)(F)F)cc1 | 64 | n | x
C[C@H]1CN([C@@H](C)CO)C(=O)c2cc(NC(=O)Nc3ccc(F)cc3)ccc2O[C@H]1CN(C)Cc1ccc(C(=O)Nc2ccccc2N)cc1 | n | n | n
C[C@H](CO)N1C[C@H](C)[C@H](CN(C)Cc2ccc(-c3ccccc3)cc2)Oc2c(NC(=O)c3ccncc3)cccc2C1=O | 68 | n | n
C[C@H]1CN([C@@H](C)CO)C(=O)Cc2cc(NC(=O)Nc3ccc(F)cc3)ccc2O[C@H]1CN(C)Cc1ccc(-c2ccccc2)cc1 | n | n | n
C[C@H](CO)N1C[C@H](C)[C@H](CN(C)S(=O)(=O)c2ccc(F)cc2)Oc2ccc(NC(=O)Nc3ccc(F)cc3)cc2CC1=O | n | n | n
CC(C)(C)OC(=O)N1CCC[C@H]1/C=N/NC(=O)CCCCCC(=O)Nc1ccccc1O | n | n | x
COC(=O)CCCCCCC(=O)N/N=C/c1c(O)ccc2ccccc12 | n | n | n
C[C@H]1CN([C@@H](C)CO)C(=O)Cc2cc(NC(=O)Cc3cn(C)c4ccccc34)ccc2O[C@H]1CN(C)Cc1ccc(C(F)(F)F)cc1 | 75.3 | n | n
O=C(N/N=C/c1ccc(Br)cc1)c1ccccc1O | n | n | n
C[C@H]1CN([C@@H](C)CO)C(=O)c2cccc(NC(=O)Nc3ccccc3)c2O[C@H]1CN(C)S(=O)(=O)c1ccccc1 | n | n | n
COc1ccc(CN(C)C[C@@H]2Oc3c(NC(=O)c4ccncc4)cccc3C(=O)N([C@@H](C)CO)C[C@H]2C)cc1 | 79 | n | n
C[C@H](CO)N1C[C@H](C)[C@H](CN(C)C(=O)NC2CCCC2)Oc2ncc(-c3cc4ccccc4o3)cc2C1=O | n | x | n
COc1ccc(NC(=O)Nc2ccc3c(c2)CC(=O)N([C@H](C)CO)C[C@H](C)[C@H](CN(C)Cc2ccc(Cl)c(Cl)c2)O3)cc1 | n | n | n
Cc1cc(C(=O)Nc2cccc3c2O[C@@H](CN(C)CC2CC2)[C@H](C)CN([C@H](C)CO)C3=O)n(C)n1 | n | n | n
COC(=O)CCCCCCC(=O)N/N=C/c1ccc(OCc2ccccc2)cc1O | n | n | x
C[C@H](CO)N1C[C@H](C)[C@H](CN(C)C(=O)Nc2ccc3c(c2)OCO3)Oc2ncc(C#Cc3ccc(C(F)(F)F)cc3)cc2C1=O | 83 | x | n
C[C@@H]1CCCCO[C@@H](CN(C)Cc2ccccc2)[C@@H](C)CN([C@H](C)CO)C(=O)c2cc(NC(=O)Nc3ccc(F)cc3)ccc2O1 | 62.4 | n | x
C[C@@H]1CN([C@H](C)CO)C(=O)Cc2cc(NC(=O)Nc3ccc(C(F)(F)F)cc3)ccc2O[C@@H]1CN(C)Cc1ccc(C(F)(F)F)cc1 | 68 | n | n
SMILES | T cruzi intra | INS-1E rescue | A1 apoptosis 2
C[C@H](CO)N1C[C@H](C)[C@H](CN(C)Cc2ccncc2)Oc2c(NC(=O)c3nc4ccccc4s3)cccc2C1=O | n | n | x
C[C@H](CO)N1C[C@H](C)[C@H](CN(C)Cc2ccncc2)Oc2ccc(NC(=O)Nc3ccc(C(F)(F)F)cc3)cc2CC1=O | 61 | n | n
C[C@H]1CN([C@@H](C)CO)C(=O)c2cccc(NC(=O)c3ccncc3)c2O[C@@H]1CN(C)Cc1ccc(Oc2ccccc2)cc1 | 78 | n | n
COc1ccc(C#Cc2ccc3c(c2)[C@]2(C(=O)N3)[C@H](C(=O)O)[C@H]3C(=O)O[C@H](c4ccccc4)[C@H](c4ccccc4)N3[C@@H]2c2ccccc2OCCO)cc1 | x | x | n
C[C@H]1CN([C@@H](C)CO)C(=O)Cc2cc(N(C)C)ccc2O[C@@H]1CN(C)Cc1ccc(C(F)(F)F)cc1 | 74 | n | n
Cc1noc(C)c1S(=O)(=O)Nc1ccc2c(c1)CC(=O)N([C@H](C)CO)C[C@@H](C)[C@H](CN(C)Cc1ccc(-c3ccccc3)cc1)O2 | 58 | n | n
COC(=O)CCCCCCC(=O)NN | n | n | x
Cc1ccc(S(=O)(=O)Nc2ccc3c(c2)CC(=O)N([C@@H](C)CO)C[C@@H](C)[C@@H](CN(C)S(=O)(=O)c2cccs2)O3)cc1 | n | n | x
CC(/C=C/C(=O)NO)=C\c1cccc(OCc2ccc(-c3ccncc3)cc2)c1 | x | x | n
C[C@@H]1CN([C@@H](C)CO)C(=O)c2cc(NC(=O)Nc3ccc(C(F)(F)F)cc3)ccc2O[C@@H](C)CCCCO[C@@H]1CN(C)S(=O)(=O)c1cccs1 | x | x | n
C[C@H]1CN([C@@H](C)CO)C(=O)Cc2cc(NC(=O)Nc3cccc4ccccc34)ccc2O[C@@H]1CN(C)CC1CC1 | n | n | n
C[C@H](CO)N1C[C@H](C)[C@@H](CN(C)Cc2ccc(C(F)(F)F)cc2)Oc2ccc(NS(=O)(=O)c3ccc(F)cc3)cc2C1=O | 60.9 | x | x
O=C(NO)c1cccc(C(=O)N/N=C/c2ccc(O)c(O)c2)c1 | n | n | n
C[C@@H]1CN([C@@H](C)CO)C(=O)c2cccc(NC(=O)c3ccc(-c4nccs4)cc3)c2O[C@@H]1CN(C)C(=O)Nc1ccc(C(F)(F)F)cc1 | 66 | n | n
C[C@@H]1CN([C@@H](C)CO)C(=O)c2cccc(NS(=O)(=O)c3ccc(F)cc3)c2O[C@@H]1CN(C)Cc1ccc(C(=O)Nc2ccccc2N)cc1 | n | n | x
O=C(CCCCC(=O)N/N=C/c1cccc(O)c1)NO | n | n | x
C[C@H](CO)N1C[C@H](C)[C@@H](CN(C)CC2CCCCC2)Oc2ccc(NC(=O)Nc3ccc(F)cc3)cc2CC1=O | x | x | n
